# ROMK primary = modulates human ROMK potassium channel activity; P48048; Tet-inducible ROMK, thallium flux fluorescence; actives lie on both sides; B-score at 10 µM; 130,000 compounds, 2% hits; AID 1918;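 active = signal ratio slope over the read window, or its plate-corrected B-score, at least 3 SD from the plate mean, either direction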;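 note: B-score of the F/F0 ratio slope over 7 to 12 s after thallium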
# Target sequence (P48048 whole entry, looked up): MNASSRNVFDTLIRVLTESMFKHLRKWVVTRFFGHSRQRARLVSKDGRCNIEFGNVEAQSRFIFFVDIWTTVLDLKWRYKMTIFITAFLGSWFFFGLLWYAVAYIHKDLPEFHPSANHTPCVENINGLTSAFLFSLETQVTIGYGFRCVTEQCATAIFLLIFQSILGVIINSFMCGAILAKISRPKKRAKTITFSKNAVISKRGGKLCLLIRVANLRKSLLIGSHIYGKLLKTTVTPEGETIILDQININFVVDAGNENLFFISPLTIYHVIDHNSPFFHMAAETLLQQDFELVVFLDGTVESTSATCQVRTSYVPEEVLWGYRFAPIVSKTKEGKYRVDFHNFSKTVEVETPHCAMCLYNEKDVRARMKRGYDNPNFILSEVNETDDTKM
# Diaphorase act = diaphorase activation or chemical reduction counter-screen | Diaphorase/resazurin coupled assay, resorufin fluorescence, 16 min; stronger effect = higher value; 1 = vehicle wells, 0 = NADH-free wells | activation factor at 20 µM | 190,000 compounds, 0.005% hits | AID 1229;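 active = diaphorase activity raised at least twofold by the compound at 20 µM; inactive = activation factor below 2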
#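 Assay system: Purified diaphorase enzyme from Clostridium kluyveri | Amount: Enzyme 0.07 U/mL final | Dosing: Compound 20 µM once, DMSO 1% | Timing: 16 min reaction at room temperature | Detection: Fluorescence, excitation 544 nm and emission 590 nm | Evaluation: Higher resorufin formation from activation or reduction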
# Cl transport mod = modulates chloride dependent transport by human KCC2; Q9H2X9; KCC2 cells, thallium flux FluoZin-2 fluorescence; B-score of Tl+ flux slope (higher = more flux/activation; lower = inhibition) at 10 µM; 190,000 compounds, 2.2% hits; AID 1456;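 active = thallium flux slope and its plate-corrected score both differing from the plate sample mean at a set confidence after two filtering rounds, in either direction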;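 note: slope of fluorescence scaled to starting intensity during 10 to 20 s after thallium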
# WT yeast gro inh = growth inhibition of WT yeast, mitochondrial fusion screen; 190,000 compounds, 2.1% hits; inhibition, % at 10 µM; mitochondrial fusion phenotypic screen, WT strain; in the data active = inhibition above about 58%; tested in S. cerevisiae
# Diaph inh CS = counter-screen for diaphorase-based assays: diaphorase inhibitors and chemical oxidizers. diaphorase resazurin-to-resorufin fluorescence, NADH, 16 min; bacterial (C. kluyveri) enzyme, not human. inhibition, % at 20 µM. 190,000 compounds, 0.69% hits;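 active = primary screen inhibition at 20 µM above a set limit, cut at about 50% in these data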;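 note: plate controls were DMSO with full reaction for no effect and wells lacking NADH for full effect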
#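 Assay system: diaphorase enzyme from Clostridium kluyveri. Quantity: enzyme working solution with 0.14 U/mL diaphorase. Schedule: reaction incubation of 16 min at room temperature. Technique: resorufin fluorescence, excitation 544 nm, emission 590 nm. Controls: No-NADH positive control and DMSO neutral control.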
# L major viab = inhibitors of Leishmania major promastigote growth. inhibition, % at 10 µM. Leishmania major promastigotes, resazurin fluorescence viability. 200,000 compounds, 9% hits; in the data active = inhibition above about 50%;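 note: promastigotes grown with compound for 44 hours at 28 °C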
# * hit, by the source's call; / = no result given. Rows were chosen to be rich in hits. Some 12% of all compounds tested hit in one or more screens of this group.
SMILES,ROMK primary,Diaphorase act,Cl transport mod,WT yeast gro inh,Diaph inh CS,L major viab
Cc1cc(C)cc(N(CCC(=O)Nc2nnc(C3CC3)s2)S(=O)(=O)c2ccc(Cl)cc2)c1,0.0701,1,0.376,-2.0,0.0,81.6*
COc1ccc(-c2nn(-c3ccccc3)cc2C(=O)N2c3ccc(C)cc3C3CN(C)CCC32)cc1 (stereo not given),-0.021,0.9,-0.165,12.3,11.1,59.1*
CC(C)(C)c1ccc(O)c(/C=N\O)c1,-1.25,0.8,/,-4.4,22.9,5.6
CCc1cc2cc(C)cc(C)c2nc1SCC(=O)N1CCN(C(=O)c2ccco2)CC1,0.0165,0.8,-0.23,26.8,20.7,-0.8
COc1ccc(NC(=O)NCCCN2CCC(Cc3ccccc3)CC2)cc1,-1.13,/,0.0345,/,/,/
S=C(c1cn(CCOc2cccc3ccccc23)c2ccccc12)N1CCCC1,-0.135,1,0.401,31.1,1.5,94.9*
Cn1ccnc1C1CCCCN1Cc1nc(Cc2cccc(C(F)(F)F)c2)no1 (stereo not given),/,0.8,/,16.4,24.2,65.8*
CC(C)(C)C(=O)c1sc2nc(-c3cccs3)cc(C(F)(F)F)c2c1N,/,1,/,6.5,-2.9,53.9*
COc1ccc(OCC(=O)Nc2ccc3c(c2)nc(CCN2CCOCC2)n3C)cc1,0.209,0.9,0.0552,23.2,11.3,52.1*
O=C(CC1C(=O)CCCC1=O)c1ccccc1,0.306,0.9,/,-17.7,13.2,-4.0
CCN(CC)CC(=O)Nc1ccc2c(c1)Nc1ccccc1CC2,0.0162,0.8,/,10.8,24.0,52.4*
C[C@H](NC(=O)c1nc[nH]c1C(=O)NCCCCCNC(=O)OC(C)(C)C)C(=O)OCc1ccccc1,/,0.8,-4.36*,9.6,21.5,0.3
CCn1nc(C)c(CN2CCc3c([nH]c4ccccc34)C2c2ccc(F)c(OC)c2)c1C (stereo not given),-0.176,0.8,/,34.0,17.5,74.2*
Cc1nn(-c2ccccc2)c(Cl)c1/C=N/NC(=O)CCNc1n[nH]c(=O)[nH]c1=O,/,/,0.234,/,/,/
CCOC(=O)C1CCN(C(=O)CN(c2ccc3c(c2)OCCO3)S(C)(=O)=O)CC1,1.29,0.9,0.819,-5.2,9.2,-9.2
Cc1ccc(NC(=O)c2ccc(NCCc3ccccc3)c([N+](=O)[O-])c2)cc1F,1.81,1.1,0.494,21.9,-10.7,88.6*
CCN1CCN(c2nc(N)c([N+](=O)[O-])c(Nc3cccc(C)c3)n2)CC1,-0.347,1,0.506,37.0,2.1,99.9*
Cc1ccc(N2C(=O)C3C4C=CC(CNC(=S)Nc5ccc(Cl)cc5)(O4)C3C2=O)cc1 (stereo not given),-0.735,0.7,0.0873,13.8,31.2,82.9*
COc1ccc(N2CCN(C(=S)NC(=O)c3cccs3)CC2)c([N+](=O)[O-])c1,3.45*,0.9,89.8*,60.5*,11.5,2.8
Nc1nonc1N/N=C/c1c(O)ccc2ccccc12,-0.098,0.7,-0.273,6.6,27.1,15.0
O=C(O)c1ccc(Cl)c(S(=O)(=O)NCc2ccco2)c1,0.0279,0.9,0.763,18.9,13.2,-5.7
CC(C)CC(C(=O)OCC(=O)c1c(N)n(C)c(=O)n(C)c1=O)N1C(=O)C2CC=CCC2C1=O (stereo not given),-0.0315,0.9,1.69,22.0,7.5,2.8
CCCn1c(SCC(=O)N2CCCc3ccccc32)nc2c1c(=O)n(C)c(=O)n2C,/,1.1,1.22,/,-5.2,2.2
COc1ccccc1NC(=O)CN(C)S(=O)(=O)c1cc(C)ccc1OC,-0.735,0.9,-0.561,-23.3,14.4,8.6
Cc1nc(NC(=O)c2ccco2)sc1-c1csc(Nc2ccc(Cl)cc2)n1,/,0.7,0.128,50.7,29.0,41.1
SMILES,ROMK primary,Diaphorase act,Cl transport mod,WT yeast gro inh,Diaph inh CS,L major viab
CCOC(=O)c1c(NS(=O)(=O)Cc2ccccc2)sc2c1CCCC2,3.58*,0.9,144*,30.6,13.5,-10.9
COc1ccccc1NC(=O)N1CCc2[nH]c3ccc(Cl)cc3c2C1,/,0.7,/,46.6,28.2,95.2*
CCOC(=O)C(C)(C)n1nnc(-c2ccc([N+](=O)[O-])cc2)n1,-0.535,1.1,0.132,6.1,-5.5,-1.3
CCOC(=O)c1cc2c(s1)-c1ccccc1CC2,/,0.9,0.766,16.8,11.2,2.7
CCNc1nc(NCC)nc(SCCOc2ccc(C)cc2)n1,0.6,0.8,-0.863,87.7*,21.5,22.0
O=C(/C=C/Nc1ccccc1O)c1ccco1,/,/,-1.12,/,/,/
Cc1ccc(Nc2nc(CSc3nnc(-c4ccncc4)n3C)cs2)cc1,-1.26,1,-2.82,10.7,-3.8,2.0
CCN(CC)c1nc(-c2ccccc2)ncc1S(=O)(=O)c1ccc(C)cc1,0.982,0.7,-0.699,62.3*,32.2,13.9
O=C(CSc1nncs1)Nc1cc(-c2ccccc2)nn1-c1ccccc1,0.596,0.8,-0.991,-2.6,20.9,50.8*
O=C1/C(=C/c2ccc(O)cc2)SC(=S)N1CC1CCCO1 (stereo not given),/,/,0.725,/,/,/
CC(NC(=O)C12CC3CC(CC(C3)C1)C2)C(=O)N/N=C/C1=C(N2CCOCC2)C(=C\c2cccc([N+](=O)[O-])c2)/CC1 (stereo not given),/,1,1.91,11.6,4.2,97.8*
Cc1ccc(-c2[nH]c3ccccc3c2C(C[N+](=O)[O-])c2ccco2)cc1 (stereo not given),1.12,0.8,0.837,68.8*,18.9,7.1
CCOC(=O)C1=C(C)NC(=O)NC1c1ccc(-c2ccc(Cl)cc2)o1 (stereo not given),0.364,1,1.03,-16.3,-2.4,13.5
Cc1ccc(Nc2nc(CSc3nnc(-c4cccnc4)n3-c3ccccc3F)cs2)cc1,0.329,0.9,-1.64,21.0,10.6,89.1*
COc1ccc(Cl)cc1NC(=O)CN(c1ccccc1)S(=O)(=O)N(C)C,/,0.7,-0.0866,30.2,25.3,99.6*
CN1CCN(C2=Cc3cc(Cl)ccc3Sc3cc(F)ccc32)CC1,0.0385,1,/,95.4*,-4.8,100.3*
Brc1ccc(CSc2nnc(Cc3c[nH]c4ccccc34)o2)cc1,/,0.7,0.597,68.3*,25.6,-1.4
O=C(NCCc1ccc(F)cc1)c1ccc([N+](=O)[O-])cc1,0.713,0.8,-0.471,-0.1,15.8,4.8
Cc1c(NC(=O)CN2c3cccc4cccc(c34)S2(=O)=O)c(=O)n(-c2ccccc2)n1C,/,0.8,0.0392,-13.7,17.2,-6.1
COc1ccc(CCN(C)C(=O)C2CCN(Cc3ccc(C)cc3)CC2)cc1OC,-0.514,0.9,0.178,-16.5,7.1,1.4
Cc1ccc(/C=N\NC(=O)c2cc([N+](=O)[O-])cc([N+](=O)[O-])c2)o1,/,0.9,4.72*,-6.9,12.5,57.6*
COc1ccc(-c2cc(-c3n[nH]c(=S)n3-c3cccc4ccccc34)[nH]n2)cc1,-0.415,0.6,-0.773,-11.5,40.2,30.0
CCOC(=O)N1CCN(CC(O)c2ccc3cc[nH]c3c2)CC1 (stereo not given),/,0.8,1.5,-1.1,23.3,70.2*
CC(=O)Nc1ccc(S(=O)(=O)C(C#N)c2nc3ccccc3nc2NCCCO)cc1 (stereo not given),/,/,0.148,/,/,/
COc1ccc2nc(NC3=NC(c4ccccc4)CC(=O)N3)nc(C)c2c1 (stereo not given),-1.34,0.8,-0.176,3.5,16.5,94.4*
CCOc1cc(CNc2ccc(O)cc2)ccc1OCc1ccc(Cl)cc1Cl,/,0.3,/,17.6,65.6*,42.2

# Assay outcomes: PubChem BioAssay, several laboratories
